Assay [1] addresses T1, Prostaglandin E synthase (Homo sapiens, UniProt O14684).
T1 sequence (O14684 whole entry): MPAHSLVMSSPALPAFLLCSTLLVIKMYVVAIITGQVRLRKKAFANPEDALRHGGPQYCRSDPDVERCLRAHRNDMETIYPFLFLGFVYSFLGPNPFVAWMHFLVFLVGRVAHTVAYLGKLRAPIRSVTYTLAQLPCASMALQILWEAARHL
In words: Inhibition of full-length microsomal PGES-1 (unknown origin) expressed in Escherichia coli Rosetta(DE3) using PGH2 as substrate assessed as inhibition of PGH2 conversion to PGE2 incubated 15 mins prior to substrate addition measured after 1 min by EIA. The method, boiled down: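 Reactions used 2.5 mM cofactor and 17 μM PGH2 for 1 min at 4 °C, then were stopped, and PGE2 was quantified by EIA. IC50 came from dose-response curves. Mean ± SEM, n = 3.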

Assay [2] addresses T1, Prostaglandin E synthase. Description: Inhibition of PGES-1 in human whole blood assessed as LPS-induced PGE2 formation incubated for 15 mins prior to LPS addition measured after 24 hrs by EIA. The method, boiled down:
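Fresh heparinized blood came from healthy volunteers free of NSAIDs for at least 14 days. It was preincubated 15 min at 37 °C with compound or DMSO vehicle. LPS (final 100 μg/mL) was then added for 24 h at 37 °C. Plasma was obtained by centrifugation at 4 °C, and PGE2 was read by EIA.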

Bounds are passed on as bounds.

As to `Cc1ccc([N+](=O)[O-])cc1NC(=O)CSc1nnc(CNC(=O)COc2c(C)cccc2C)n1C`, the IC50 at Prostaglandin E synthase [1] amounted to 0.71 µM.
`Cc1ccc(Cl)c(NC(=O)CSc2nnc(CNc3c(C)cccc3C)n2C)c1`: the 50% inhibitory concentration (IC50) on Prostaglandin E synthase [1] was determined as 0.2 µM.
On to `Cc1ccc([N+](=O)[O-])cc1NC(=O)CSc1nnc(Cc2ccccc2)n1C`, for which the IC50 on Prostaglandin E synthase [1] is 0.8 µM.
As to `C=CCn1c(SCC(=O)c2ccc3c(c2)Cc2ccccc2-3)nnc1-c1ccc(OC)cc1`, the half-maximal inhibitory concentration (IC50) at Prostaglandin E synthase [1] is 0.91 µM.
The same measure, in the same setting: next, `CCn1c(CNC(=O)c2ccc(C)cc2)nnc1SCC(=O)Nc1cc([N+](=O)[O-])ccc1C`: 0.054 µM.
Still for that read-out and setting: the value for `CCCCCCCCCSc1nnc(-c2ccc(OC)cc2)c(-c2ccc(OC)cc2)n1` was 32.9 µM.
With `COc1ccc(OC)c(NC(=O)CSc2nnc(CNc3c(C)cccc3C)n2C)c1`, the 50% inhibitory concentration (IC50) on Prostaglandin E synthase [1] came out at 0.93 µM.
Consider `Cn1c(=O)c(/C(=N/Nc2ccc([N+](=O)[O-])cc2[N+](=O)[O-])c2nnn[nH]2)c(O)c2ccccc21`, for which the IC50 was 1.7 µM at Prostaglandin E synthase [1] and over 200 µM at Prostaglandin E synthase [2].
As for `Cc1ccc(-c2nnc(SCC(=O)c3c[nH]c4ccccc34)nc2-c2ccc(C)cc2)cc1`, the IC50 at Prostaglandin E synthase [1] stood at 0.48 µM.
Still for that read-out and setting: next, `Cc1[nH]c2ccccc2c1C(=O)C(C)Sc1nnc(-c2ccccc2)c(-c2ccccc2)n1` (centres undefined): 2.1 µM; `O=C1COc2ccc(C(=O)CSc3nnc(-c4ccccc4)c(-c4ccccc4)n3)cc2N1`: 0.29 µM; `C=CCn1c(CNc2c(C)cccc2C)nnc1SCC(=O)Nc1ccccc1C`: 12.6 µM.
As to `O=C(COC(=O)c1ccc2c(c1)C(=O)N(c1ccc(Oc3ccccc3)cc1)C2=O)c1ccc(Br)cc1`, the half-maximal inhibitory concentration (IC50) was found to be 1.7 µM at Prostaglandin E synthase [1] and 200 µM on Prostaglandin E synthase [2].
Consider `CCn1c2ccccc2c2cc(-c3cc(C(=O)O)c4c(ccc5ccccc54)n3)ccc21`, for which the IC50 at Prostaglandin E synthase [1] was 0.1 µM; at Prostaglandin E synthase [2], over 200 µM.
`COc1ccc(C(=O)CSc2nnc(-c3ccco3)c(-c3ccco3)n2)cc1`: the IC50 on Prostaglandin E synthase [1] is 5 µM.
Consider `O=C(CSc1ncc(-c2ccccc2)nn1)c1ccccc1`, for which the concentration for half-maximal inhibition (IC50) on Prostaglandin E synthase [1] was found to be 32.5 µM.
On the same count and under the same terms, next, `O=C(CSc1nnc(-c2ccccc2)c(-c2ccccc2)n1)c1ccccc1`: 2.5 µM.
As for `CCn1c(CNc2ccc(C)cc2C)nnc1SCC(=O)c1ccc(C)cc1`, the IC50 at Prostaglandin E synthase [1] was 7.5 µM.
Regarding `Cc1ccc(-c2nnc(SCC(=O)c3ccc(CC(N)=O)s3)nc2-c2ccc(C)cc2)cc1`, the IC50 on Prostaglandin E synthase [1] came to 0.64 µM.
Regarding `Cc1ccc(C(=O)O)cc1-c1ccc(/C=C2\SC(=O)N(CC(=O)Nc3ccccc3)C2=O)o1`, the IC50 on Prostaglandin E synthase [1] worked out at 1.2 µM; on Prostaglandin E synthase [2], 160 µM.
The corresponding values for `Cc1ccc2[nH]c3c(c2c1)CCC/C3=N\N=C1/CCCc2c1[nH]c1ccc(C)cc21` are 5 µM and over 200 µM.
With `Cc1ccc([N+](=O)[O-])cc1NC(=O)CSc1nnc(CNc2ccc(Cl)cc2)n1C`, the IC50 at Prostaglandin E synthase [1] came to 0.033 µM.
Still for that read-out and setting: the value for `COc1ccc(C(=O)CSc2nnc(-c3ccc(OC)cc3)c(-c3ccc(OC)cc3)n2)cc1` was 1 µM.
The same measure, in the same setting: the value for `Cc1ccc(C)c(NC(=O)CSc2nnc(CNc3c(C)cccc3C)n2-c2ccccc2)c1` was 13.6 µM; that for `Cc1ccc([N+](=O)[O-])cc1NC(=O)CSc1nnc(CC(=O)Nc2ccccc2)n1C` was 0.1 µM.
Regarding `Cc1cccc(C)c1NCc1nnc(SCc2ccc(Cl)cc2)n1-c1ccccc1`, the IC50 at Prostaglandin E synthase [1] amounted to 19.4 µM.
Same read-out and setting: the value for `Cc1ccc(N2CCn3c(SCC(=O)Nc4cc(C)ccc4C)nnc32)cc1` was over 100 µM.
On the same count and under the same terms, next, `O=C(CCCSc1nnc(-c2ccccc2)c(-c2ccccc2)n1)c1ccccc1`: 50.8 µM; `O=C(CSc1nnc(-c2ccccc2)c(-c2ccccc2)n1)c1c[nH]c2ccccc12`: 0.5 µM.
Consider `CCn1c(CNc2ccc(C)cc2C)nnc1SCC(=O)Nc1ccc(C)cc1`, for which the IC50 on Prostaglandin E synthase [1] is 5.1 µM.
With `Clc1ccc(CSc2nnc(-c3ccccc3)c(-c3ccccc3)n2)cc1`, on Prostaglandin E synthase [1], the concentration for half-maximal inhibition (IC50) is over 100 µM.
Regarding `C=CCSc1nnc2c(n1)OC(c1ccc(-c3cccc([N+](=O)[O-])c3)o1)Nc1ccccc1-2` (centres undefined), the IC50 was 1.6 µM on Prostaglandin E synthase [1] and over 200 µM on Prostaglandin E synthase [2].
`CC(C)(C)C(=O)CSc1nnc(-c2ccccc2)c(-c2ccccc2)n1`: at Prostaglandin E synthase [1], the IC50 came out at 17.8 µM.
Still for that read-out and setting: the value for `COc1ccc(-c2nnc(SCC(=O)Nc3ccc(Cl)cc3)nc2-c2ccc(OC)cc2)cc1` was 3.1 µM.
Turning to `O=C(N/N=C/c1ccc([N+](=O)[O-])cc1)c1cc(OCc2ccccc2)c(OCc2ccccc2)c(OCc2ccccc2)c1`, the values for the IC50 at Prostaglandin E synthase [1] and at Prostaglandin E synthase [2] were 0.1 µM and 200 µM, respectively.
As to `CC1=NN(c2ccc(Cl)c(Cl)c2)C(=O)/C1=C/c1cc(Br)ccc1OCC(=O)O`, the values for the IC50 at Prostaglandin E synthase [1] and at Prostaglandin E synthase [2] were 0.17 µM and 18.5 µM, respectively.
Regarding `Cc1nc2sc3c(c2c(=O)n1/N=C/c1cc([N+](=O)[O-])cc([N+](=O)[O-])c1O)CCCC3`, the IC50 at Prostaglandin E synthase [1] was 1.8 µM; at Prostaglandin E synthase [2], 130 µM.
Consider `COc1ccc(CN2C(=O)/C(=C/c3ccc(OCc4ccc([N+](=O)[O-])cc4)c(Br)c3)S/C2=N\c2ccccc2)cc1`, for which the half-maximal inhibitory concentration (IC50) at Prostaglandin E synthase [1] was found to be 0.038 µM; at Prostaglandin E synthase [2] it was 120 µM.
Take `Cc1ccc([N+](=O)[O-])cc1NC(=O)CSc1nnc(CSCc2ccccc2)n1C`: on Prostaglandin E synthase [1], the IC50 worked out at 0.24 µM.
In the case of `Cc1ccc(C)c(NC(=O)CSc2nnc(CNc3c(C)cccc3C)n2C)c1`, the IC50 at Prostaglandin E synthase [1] came to 3.6 µM.
Same read-out and setting: next, `Cc1cccc(C)c1NCc1nnc(SCC(=O)Nc2ccc(F)cc2)n1-c1ccccc1`: 9.2 µM; `O=C(CSc1nc(-c2ccccc2)c(-c2ccccc2)[nH]1)c1ccccc1`: 10.4 µM.
Still for that read-out and setting: the value for `CCCCCCCSc1nnc(-c2ccc(OC)cc2)c(-c2ccc(OC)cc2)n1` was 45.4 µM; that for `O=C(CSc1nnc(-c2ccccc2)c(-c2ccccc2)n1)C12CC3CC(CC(C3)C1)C2` was 13.9 µM.
As to `C/C(=N\NC(=O)c1ccc([N+](=O)[O-])c(C)c1)c1cccc(NC(=O)COc2ccc(Cl)cc2Cl)c1`, the IC50 at Prostaglandin E synthase [1] amounted to 0.057 µM; at Prostaglandin E synthase [2], 66 µM.
In the case of `O=C(CSc1nnc(-c2ccccc2)c(-c2ccccc2)n1)c1cccs1`, the IC50 at Prostaglandin E synthase [1] was determined as 9.6 µM.
The same measure, in the same setting: the value for `CCOC(=O)c1ccc(NC(=O)CSc2nnc(CNc3c(C)cccc3C)n2C)cc1` was 5.4 µM.
Still for that read-out and setting: the value for `Cc1ccc([N+](=O)[O-])cc1NC(=O)CSc1nnc(-c2ccccc2C)n1C` was 54.5 µM.

By IC50 is commonly meant the concentration at which inhibition is half-maximal.
